Assay [1] addresses Death-associated protein kinase 2 (Homo sapiens, UniProt Q9UIK4). Kind of assay: Competitive binding affinity to DAPK2 (unknown origin) at 10 uM in presence of ATP relative to control. A digest of the protocol:
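In vitro ATP-site competition binding assay across a diverse panel of 128 kinases, with each compound tested at a single concentration. Kinase binding is expressed relative to control.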

The target of assay [2] is Protein-tyrosine kinase 6 (Homo sapiens) (UniProt Q13882). The assay is described as follows: Competitive binding affinity to PTK6 (unknown origin) at 10 uM in presence of ATP relative to control. A digest of the protocol: (§1)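 In vitro ATP-site competition binding assay across a diverse panel of 128 kinases, with compound tested at a single concentration. Kinase selectivity scores (S15) were calculated from the panel profiles.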
Chain of Protein-tyrosine kinase 6 (Homo sapiens) (Q13882 whole entry, looked up): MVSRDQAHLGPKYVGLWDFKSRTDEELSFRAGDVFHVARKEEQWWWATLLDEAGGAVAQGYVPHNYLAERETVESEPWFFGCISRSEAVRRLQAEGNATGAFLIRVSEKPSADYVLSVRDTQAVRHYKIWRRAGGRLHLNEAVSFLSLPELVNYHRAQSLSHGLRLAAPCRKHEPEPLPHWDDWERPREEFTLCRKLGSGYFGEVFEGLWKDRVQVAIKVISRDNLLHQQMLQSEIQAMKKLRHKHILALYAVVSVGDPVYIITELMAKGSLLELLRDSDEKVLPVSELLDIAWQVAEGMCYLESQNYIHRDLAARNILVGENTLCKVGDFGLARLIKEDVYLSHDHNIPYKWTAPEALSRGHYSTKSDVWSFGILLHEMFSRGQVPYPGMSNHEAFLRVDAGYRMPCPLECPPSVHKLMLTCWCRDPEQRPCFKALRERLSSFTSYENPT

The target in assay [3] is Ephrin type-A receptor 5 (Homo sapiens) (UniProt P54756). Kind of assay: Competitive binding affinity to EPHA5 (unknown origin) at 10 uM in presence of ATP relative to control. A digest of the protocol: (§2)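 In vitro ATP-site competition binding assay, part of profiling against a diverse panel of 128 kinases. Each compound was tested at a single concentration of 10 µM. Kinome selectivity was summarized as S15 selectivity scores.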
Chain of Ephrin type-A receptor 5 (Homo sapiens) (P54756 whole entry): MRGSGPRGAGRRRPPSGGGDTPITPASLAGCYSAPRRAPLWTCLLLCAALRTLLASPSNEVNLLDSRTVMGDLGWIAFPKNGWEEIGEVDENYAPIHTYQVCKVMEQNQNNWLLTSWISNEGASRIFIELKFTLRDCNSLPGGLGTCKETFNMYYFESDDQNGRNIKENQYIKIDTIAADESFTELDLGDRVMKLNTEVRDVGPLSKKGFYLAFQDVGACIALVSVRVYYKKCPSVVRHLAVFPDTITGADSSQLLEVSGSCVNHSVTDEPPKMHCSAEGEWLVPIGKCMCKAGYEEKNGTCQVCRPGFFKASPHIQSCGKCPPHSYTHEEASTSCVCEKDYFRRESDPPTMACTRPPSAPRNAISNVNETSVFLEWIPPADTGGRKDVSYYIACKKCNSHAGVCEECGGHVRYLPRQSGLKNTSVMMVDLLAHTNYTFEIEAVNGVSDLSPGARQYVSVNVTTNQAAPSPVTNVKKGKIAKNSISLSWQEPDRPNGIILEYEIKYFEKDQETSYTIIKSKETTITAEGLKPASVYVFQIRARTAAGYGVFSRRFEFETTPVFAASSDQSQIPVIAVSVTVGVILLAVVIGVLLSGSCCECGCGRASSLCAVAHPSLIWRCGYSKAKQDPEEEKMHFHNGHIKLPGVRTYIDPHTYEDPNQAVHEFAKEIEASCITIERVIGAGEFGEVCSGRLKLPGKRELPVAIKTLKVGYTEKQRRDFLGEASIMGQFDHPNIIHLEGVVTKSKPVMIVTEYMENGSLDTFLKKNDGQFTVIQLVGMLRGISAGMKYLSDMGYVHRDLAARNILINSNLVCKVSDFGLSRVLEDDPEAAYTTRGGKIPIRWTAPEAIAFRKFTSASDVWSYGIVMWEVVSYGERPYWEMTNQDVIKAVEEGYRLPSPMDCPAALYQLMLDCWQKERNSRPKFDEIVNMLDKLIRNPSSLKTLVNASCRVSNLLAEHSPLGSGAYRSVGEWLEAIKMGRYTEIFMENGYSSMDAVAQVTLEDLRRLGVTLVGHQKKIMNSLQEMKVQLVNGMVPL

Assay [4] deals with Tyrosine-protein kinase Fyn (Homo sapiens) (UniProt P06241). The assay is described as follows: Competitive binding affinity to FYN (unknown origin) at 10 uM in presence of ATP relative to control. A digest of the protocol: as §2
Chain of Tyrosine-protein kinase Fyn (Homo sapiens) (P06241 2-537 limits assumed): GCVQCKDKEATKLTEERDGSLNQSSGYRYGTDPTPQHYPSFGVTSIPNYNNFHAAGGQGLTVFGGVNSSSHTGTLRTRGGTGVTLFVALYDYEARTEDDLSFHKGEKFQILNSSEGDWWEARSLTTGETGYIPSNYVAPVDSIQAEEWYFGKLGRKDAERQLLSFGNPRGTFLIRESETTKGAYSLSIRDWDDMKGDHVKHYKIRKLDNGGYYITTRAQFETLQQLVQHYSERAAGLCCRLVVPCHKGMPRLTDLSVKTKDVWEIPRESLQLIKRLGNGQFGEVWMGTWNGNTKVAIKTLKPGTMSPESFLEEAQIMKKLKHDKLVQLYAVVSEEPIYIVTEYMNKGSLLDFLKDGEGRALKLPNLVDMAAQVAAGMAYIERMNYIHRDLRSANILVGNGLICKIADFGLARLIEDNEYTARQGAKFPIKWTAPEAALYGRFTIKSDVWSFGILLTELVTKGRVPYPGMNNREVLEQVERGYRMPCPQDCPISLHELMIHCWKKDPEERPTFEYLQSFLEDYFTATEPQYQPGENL
Assay [5] concerns the target Ribosomal protein S6 kinase alpha-3 (Homo sapiens) (UniProt P51812). The assay is described as follows: Competitive binding affinity to RPS6KA3 domain 1 (unknown origin) at 10 uM in presence of ATP relative to control. A digest of the protocol: as §1
Assay [6] concerns the target T1, Tyrosine-protein kinase TXK (Homo sapiens) (UniProt P42681).
T1 sequence (whole entry): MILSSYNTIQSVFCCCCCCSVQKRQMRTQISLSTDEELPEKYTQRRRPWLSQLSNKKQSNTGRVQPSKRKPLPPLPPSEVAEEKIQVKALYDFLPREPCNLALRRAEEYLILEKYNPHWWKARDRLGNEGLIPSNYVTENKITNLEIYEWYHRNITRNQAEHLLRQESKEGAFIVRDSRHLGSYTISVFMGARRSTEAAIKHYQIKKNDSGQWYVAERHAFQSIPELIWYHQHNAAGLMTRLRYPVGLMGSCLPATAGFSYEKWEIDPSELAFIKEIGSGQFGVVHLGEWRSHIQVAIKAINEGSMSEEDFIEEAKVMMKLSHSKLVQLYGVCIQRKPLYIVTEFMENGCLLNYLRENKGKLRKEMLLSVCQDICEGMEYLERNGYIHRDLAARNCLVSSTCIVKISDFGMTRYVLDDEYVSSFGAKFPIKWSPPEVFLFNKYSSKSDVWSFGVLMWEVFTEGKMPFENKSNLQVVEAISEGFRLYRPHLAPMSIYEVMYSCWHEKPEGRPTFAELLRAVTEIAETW
Kind of assay: Competitive binding affinity to TXK (unknown origin) at 10 uM in presence of ATP relative to control. In outline:
as §1

Assay [7] deals with T2, Ephrin type-B receptor 1 (Homo sapiens) (UniProt P54762).
T2 sequence (whole entry): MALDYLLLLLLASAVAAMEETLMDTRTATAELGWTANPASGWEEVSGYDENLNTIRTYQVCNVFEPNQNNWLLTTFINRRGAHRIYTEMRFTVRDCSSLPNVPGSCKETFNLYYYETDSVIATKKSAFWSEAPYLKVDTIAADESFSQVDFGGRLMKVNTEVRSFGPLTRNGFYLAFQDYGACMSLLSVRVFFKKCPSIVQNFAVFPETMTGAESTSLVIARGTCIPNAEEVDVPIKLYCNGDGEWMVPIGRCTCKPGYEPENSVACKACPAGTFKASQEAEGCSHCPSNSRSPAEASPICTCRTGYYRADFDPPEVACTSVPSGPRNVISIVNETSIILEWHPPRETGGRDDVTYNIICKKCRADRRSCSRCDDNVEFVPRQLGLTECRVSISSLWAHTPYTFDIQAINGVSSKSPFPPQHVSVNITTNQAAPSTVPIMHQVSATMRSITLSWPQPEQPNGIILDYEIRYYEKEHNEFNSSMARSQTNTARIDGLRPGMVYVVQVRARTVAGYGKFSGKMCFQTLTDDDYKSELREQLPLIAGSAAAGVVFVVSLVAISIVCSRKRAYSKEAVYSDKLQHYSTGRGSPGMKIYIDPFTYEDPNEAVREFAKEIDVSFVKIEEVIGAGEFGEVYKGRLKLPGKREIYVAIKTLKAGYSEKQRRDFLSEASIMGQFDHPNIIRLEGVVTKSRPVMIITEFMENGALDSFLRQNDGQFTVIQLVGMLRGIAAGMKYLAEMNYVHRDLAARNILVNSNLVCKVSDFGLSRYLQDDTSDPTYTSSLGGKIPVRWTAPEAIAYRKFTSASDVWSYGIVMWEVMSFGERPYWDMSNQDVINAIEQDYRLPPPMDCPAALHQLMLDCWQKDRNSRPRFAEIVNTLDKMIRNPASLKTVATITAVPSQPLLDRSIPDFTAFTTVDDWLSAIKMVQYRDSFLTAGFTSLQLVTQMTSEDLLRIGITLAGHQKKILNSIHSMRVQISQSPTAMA
Kind of assay: Competitive binding affinity to EPHB1 (unknown origin) at 10 uM in presence of ATP relative to control. In outline:
as §2

Assay [8] has as its target Proto-oncogene tyrosine-protein kinase ROS (Homo sapiens) (UniProt P08922). Kind of assay: Competitive binding affinity to ROS1 (unknown origin) at 10 uM in presence of ATP relative to control. A digest of the protocol: as §1
In assay [9] the target is T3, Myotonin-protein kinase (Homo sapiens) (UniProt Q09013).
T3 sequence (whole entry): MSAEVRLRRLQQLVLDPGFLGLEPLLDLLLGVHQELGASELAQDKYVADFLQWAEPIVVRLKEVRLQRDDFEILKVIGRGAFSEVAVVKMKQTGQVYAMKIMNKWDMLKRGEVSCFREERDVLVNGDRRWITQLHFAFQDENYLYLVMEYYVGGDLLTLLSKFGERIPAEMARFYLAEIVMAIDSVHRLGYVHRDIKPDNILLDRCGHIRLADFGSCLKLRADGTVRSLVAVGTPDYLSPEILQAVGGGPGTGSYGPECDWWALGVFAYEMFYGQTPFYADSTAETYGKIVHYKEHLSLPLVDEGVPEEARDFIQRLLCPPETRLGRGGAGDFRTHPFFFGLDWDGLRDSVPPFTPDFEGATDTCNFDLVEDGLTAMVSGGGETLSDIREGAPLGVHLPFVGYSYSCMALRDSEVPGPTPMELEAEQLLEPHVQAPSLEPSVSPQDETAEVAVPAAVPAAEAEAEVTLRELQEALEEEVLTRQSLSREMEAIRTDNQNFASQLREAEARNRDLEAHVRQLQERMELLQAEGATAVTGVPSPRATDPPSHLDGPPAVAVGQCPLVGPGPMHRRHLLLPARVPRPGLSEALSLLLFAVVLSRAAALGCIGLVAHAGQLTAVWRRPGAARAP
Kind of assay: Competitive binding affinity to DMPK (unknown origin) at 10 uM in presence of ATP relative to control.

In assay [10] the target is Serine/threonine-protein kinase PAK 6 (Homo sapiens) (UniProt Q9NQU5). Kind of assay: Competitive binding affinity to PAK6 (unknown origin) at 10 uM in presence of ATP relative to control. A digest of the protocol: as §1
Chain of Serine/threonine-protein kinase PAK 6 (Homo sapiens) (Q9NQU5 whole entry, looked up): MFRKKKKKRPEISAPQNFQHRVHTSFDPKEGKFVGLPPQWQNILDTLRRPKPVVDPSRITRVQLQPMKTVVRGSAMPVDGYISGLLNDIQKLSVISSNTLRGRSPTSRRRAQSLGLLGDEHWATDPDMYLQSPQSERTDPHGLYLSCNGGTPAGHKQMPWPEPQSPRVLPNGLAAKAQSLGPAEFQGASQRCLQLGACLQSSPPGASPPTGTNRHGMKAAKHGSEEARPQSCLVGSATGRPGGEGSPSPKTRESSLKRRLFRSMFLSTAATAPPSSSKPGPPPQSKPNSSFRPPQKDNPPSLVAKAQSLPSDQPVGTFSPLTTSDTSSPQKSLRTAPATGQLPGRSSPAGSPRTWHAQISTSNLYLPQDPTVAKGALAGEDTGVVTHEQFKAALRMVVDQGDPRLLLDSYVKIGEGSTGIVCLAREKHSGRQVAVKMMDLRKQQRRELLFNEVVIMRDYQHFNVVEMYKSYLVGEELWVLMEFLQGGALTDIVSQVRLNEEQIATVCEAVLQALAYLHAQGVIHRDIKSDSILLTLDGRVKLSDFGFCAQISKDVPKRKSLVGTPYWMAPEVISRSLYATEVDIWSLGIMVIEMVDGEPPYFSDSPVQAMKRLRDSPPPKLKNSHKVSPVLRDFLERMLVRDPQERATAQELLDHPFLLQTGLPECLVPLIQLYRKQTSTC

Seven compounds from ChEMBL document CHEMBL2424622, “Development of amino-pyrimidine inhibitors of c-Jun N-terminal kinase (JNK): kinase profiling guided optimization of a 1,2,3-benzotriazole lead” (Bioorg Med Chem Lett, 2013) can be followed below.

Chain of Death-associated protein kinase 2 (Q9UIK4 whole entry, looked up): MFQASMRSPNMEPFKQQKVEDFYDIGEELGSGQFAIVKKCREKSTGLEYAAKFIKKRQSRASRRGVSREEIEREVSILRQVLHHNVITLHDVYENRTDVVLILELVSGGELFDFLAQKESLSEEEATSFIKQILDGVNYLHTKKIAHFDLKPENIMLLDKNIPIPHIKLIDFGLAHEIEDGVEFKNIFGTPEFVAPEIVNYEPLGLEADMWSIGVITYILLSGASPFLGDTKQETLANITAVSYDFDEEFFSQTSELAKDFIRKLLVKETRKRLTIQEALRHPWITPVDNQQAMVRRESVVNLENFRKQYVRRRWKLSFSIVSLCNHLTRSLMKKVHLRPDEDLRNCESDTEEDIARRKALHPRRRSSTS
Chain of Ribosomal protein S6 kinase alpha-3 (Homo sapiens) (P51812 whole entry, the tested form may be a part): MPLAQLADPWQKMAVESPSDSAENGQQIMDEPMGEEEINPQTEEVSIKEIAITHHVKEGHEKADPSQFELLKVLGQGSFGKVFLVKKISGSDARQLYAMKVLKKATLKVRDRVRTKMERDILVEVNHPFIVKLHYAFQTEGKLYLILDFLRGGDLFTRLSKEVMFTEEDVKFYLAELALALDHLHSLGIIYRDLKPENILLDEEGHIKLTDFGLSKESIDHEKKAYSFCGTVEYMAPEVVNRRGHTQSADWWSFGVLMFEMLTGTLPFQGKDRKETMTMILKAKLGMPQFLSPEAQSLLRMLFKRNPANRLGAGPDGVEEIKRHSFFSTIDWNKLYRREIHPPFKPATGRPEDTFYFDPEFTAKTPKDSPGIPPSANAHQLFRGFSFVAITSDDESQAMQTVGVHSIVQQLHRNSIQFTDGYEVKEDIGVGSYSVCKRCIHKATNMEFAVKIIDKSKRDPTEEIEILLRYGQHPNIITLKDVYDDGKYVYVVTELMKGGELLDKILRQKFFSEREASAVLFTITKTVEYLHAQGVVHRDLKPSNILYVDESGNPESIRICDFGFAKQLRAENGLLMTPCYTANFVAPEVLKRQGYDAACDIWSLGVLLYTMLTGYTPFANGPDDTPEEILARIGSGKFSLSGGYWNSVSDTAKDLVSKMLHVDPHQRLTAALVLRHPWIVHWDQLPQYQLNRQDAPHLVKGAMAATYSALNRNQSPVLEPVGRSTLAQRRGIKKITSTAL

Consider `O[C@H]1CC[C@H](Nc2nccc(-n3ccc4ccccc43)n2)CC1`, for which the inhibition in assay [1], in assay [2], in assay [3], in assay [4], in [5] and in assay [6] was less than 50% each time. The inhibition in [7], in [8], in assay [9] and in [10] was less than 50% in each case.
Consider `O[C@H]1CC[C@H](Nc2nccc(-n3nnc4ccccc43)n2)CC1`, for which the inhibition in assay [1] is 96%; in [2], less than 50%; in assay [3], less than 50%; in assay [4] it was less than 50%; in assay [5], 77%; in assay [6] it was less than 50%. The inhibition in assay [7], in [8], in [9] and in [10] was less than 50% in each case.
As to `CS(=O)(=O)CCCOc1cccc2c1ccn2-c1ccnc(N[C@H]2CC[C@H](C(=O)N3CCC(O)CC3)CC2)n1`, in assay [1], the inhibition is more than 85%.
Consider `O=C([C@H]1CC[C@H](Nc2nccc(-n3nnc4ccccc43)n2)CC1)N1CCOCC1`, for which the inhibition is less than 50% in assay [1]; less than 50% in [2]; less than 50% in [3]; 81% in [4]; 90% in assay [5]; less than 50% in assay [6]. The inhibition in assay [7], in [8], in assay [9] and in assay [10] was less than 50% in each case.
As to `O[C@H]1CC[C@H](Nc2nccc(-n3ncc4ccccc43)n2)CC1`, the inhibition in assay [1], in [2], in [3], in assay [4], in [5] and in assay [6] was less than 50% each time. The inhibition in assay [7], in assay [8], in assay [9] and in [10] was less than 50% in each case.
With `O[C@H]1CC[C@H](Nc2nccc(-c3n[nH]c4ccccc34)n2)CC1`, the inhibition in [1] was 94%; in assay [2], 78%; in [3], less than 50%; in assay [4] it was 77%; in assay [5], 97%; in assay [6] it was less than 50%. Also, the inhibition is less than 50% in [7], less than 50% in assay [8], 80% in assay [9] and 86% in assay [10].
For the compound `N[C@H]1CC[C@H](Nc2nccc(-n3nnc4ccccc43)n2)CC1`, the inhibition is 94% in [1]; less than 50% in [2]; less than 50% in [3]; 80% in [4]; 84% in assay [5]; less than 50% in assay [6]. Further, the inhibition in [7] is 73%; in assay [8], less than 50%; in assay [9], less than 50%; in assay [10], less than 50%.

One may read the inhibition as the share of the control response that was lost under treatment.
